From ChEMBL document CHEMBL1122366, “Potential antiatherosclerotic agents. 3. Substituted benzoic and non benzoic acid analogues of cetaben” (1983) come the findings set out here.

The target of test [1] is T1, Sterol O-acyltransferase 1 (Rattus norvegicus) (UniProt O70536).
T1 sequence (whole entry): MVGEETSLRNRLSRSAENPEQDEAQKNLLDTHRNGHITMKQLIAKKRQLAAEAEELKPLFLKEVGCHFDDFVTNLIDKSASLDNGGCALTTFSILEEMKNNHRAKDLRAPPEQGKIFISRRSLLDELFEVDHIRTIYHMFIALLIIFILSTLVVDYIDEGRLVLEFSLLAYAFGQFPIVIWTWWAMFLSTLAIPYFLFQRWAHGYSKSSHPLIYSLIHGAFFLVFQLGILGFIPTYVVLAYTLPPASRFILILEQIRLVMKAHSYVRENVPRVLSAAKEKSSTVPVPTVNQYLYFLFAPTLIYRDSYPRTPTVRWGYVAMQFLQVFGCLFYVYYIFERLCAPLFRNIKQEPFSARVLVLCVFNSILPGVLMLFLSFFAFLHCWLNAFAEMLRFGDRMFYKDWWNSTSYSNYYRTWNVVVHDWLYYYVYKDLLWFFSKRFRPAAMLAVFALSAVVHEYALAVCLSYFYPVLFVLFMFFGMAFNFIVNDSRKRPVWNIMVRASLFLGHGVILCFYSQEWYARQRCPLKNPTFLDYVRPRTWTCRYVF
Description: In vitro inhibition of acyl coenzyme A:cholesterol acyltransferase. The arrangement: concentration or dose not given beside the values. The note with it: concentration not given here. The method, boiled down: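 Enzyme fatty acyl-CoA:cholesterol acyltransferase (ACAT), assayed in vitro at a single drug concentration of 5.2 μg/mL. The value is the mean percent inhibition of enzyme activity.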

For test [2], the system named is Rattus norvegicus. Description: In vivo triglyceride lowering activity when dosed at 0.03 % of the diet. Type of test: functional. The method, boiled down: (§1)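 Normal rats were dosed in the diet. Serum sterol and triglyceride levels were measured and expressed as the mean percent of control values. Significance versus control was reported at p < 0.05, 0.01 and 0.001.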

Test [3] concerns Rattus norvegicus. Description: In vivo sterol lowering activity when dosed as 0.01 % of the diet. The class given is functional. The method, boiled down:
as §1

The subject of test [4] is Rattus norvegicus. Put plainly: In vivo sterol lowering activity when dosed as 0.03 % of the diet. The class given is functional. The method, boiled down:
as §1

Test [5] concerns Rattus norvegicus. Description: In vivo sterol lowering activity at dose of 0.10 % of the diet. The class given is functional. The method, boiled down:
as §1

The test system of test [6] is Rattus norvegicus. Put plainly: In vivo triglyceride lowering activity when dosed as 0.01 % of the diet. The class given is functional. The method, boiled down:
as §1

Test [7] deals with Rattus norvegicus. Put plainly: In vivo triglyceride lowering activity dosed at 0.10 % of the diet. The class given is functional. The method, boiled down: as §1

With `CCCCCCCCCCCCCCCCNc1ccc(C(=O)CO)cc1`, the inhibition in test [1] came to 20%. Moreover, the “serum triglyceride level, percent of control” value in test [2] is 75%; in test [6], 89%. The “serum sterol level, % of control” value in test [3] worked out at 103%. The “serum sterol level, percent of control” value is given as 97% in test [4] and less than 85% in test [5]. The “serum triglyceride, percent of control” value in test [7] is less than 71%.

In turn, `CCCCCCCCCCCCCCCCNc1ccc(C(=O)O)cc1C` had an inhibition in test [1] of 1%. Moreover, the “serum triglyceride level, percent of control” value is 96% in test [2] and 75% in test [6]. For the same compound, in test [3], the “serum sterol level, % of control” value is 94%. Besides, the “serum sterol level, percent of control” value in test [4] is reported as 92%; in test [5] it was less than 91%. Moreover, the “serum triglyceride, percent of control” value in test [7] is listed as 101%.

`CCCCCCCCCCCCCCCCNc1ccc(C(=O)CS(C)(=O)=O)cc1` came in with an inhibition in test [1] of 0%. In addition, the “serum triglyceride level, percent of control” value in test [2] was found to be 112%; in test [6], 88%. Further, the “serum sterol level, % of control” value in test [3] was 98%. Further, the figures for the “serum sterol level, percent of control” value in test [4] and in test [5] were 97% and 100%, respectively. Besides, in test [7], the “serum triglyceride, percent of control” value was 110%.

In test [1], `CCCCCCCCCCCCCCCCNc1ccc(C(=O)NS(=O)(=O)c2ccccc2)cc1` gave an inhibition of less than 22%. In addition, the “serum triglyceride level, percent of control” value is recorded as less than 55% in test [2] and 86% in test [6]. Moreover, the “serum sterol level, % of control” value in test [3] is 88%. The “serum sterol level, percent of control” value in test [4] is less than 84%; in test [5] it was less than 67%. Moreover, the “serum triglyceride, percent of control” value in test [7] is less than 36%.

The compound `CCCCCCCCCCCCCCCCNc1ccc(C=O)cc1` yielded an inhibition in test [1] of less than 30%. Also, the “serum triglyceride level, percent of control” value in test [2] is recorded as less than 64%; in test [6], less than 66%. Besides, in test [3], the “serum sterol level, % of control” value was 91%. For the same compound, the “serum sterol level, percent of control” value is 92% in test [4] and less than 85% in test [5]. For the same compound, in test [7], the “serum triglyceride, percent of control” value is recorded as less than 53%.

Turning to `CCCCCCCCCCCCCCCCNc1ccc(C(=O)O)cc1F`, in test [1], the inhibition is less than 27%. For the same compound, the “serum triglyceride level, percent of control” value turned out to be 89% in test [2] and 91% in test [6]. Moreover, the “serum sterol level, % of control” value in test [3] was 108%. Besides, the results for the “serum sterol level, percent of control” value in test [4] and in test [5] were 98% and less than 79%, respectively. The “serum triglyceride, percent of control” value in test [7] is reported as less than 49%.

On to `CCCCCCCCCCCCCCCCNc1ccc(C(=O)O)c(OCCCCCCCCCCCCCCCC)c1`, for which the inhibition in test [1] was 6%. Also, the “serum triglyceride level, percent of control” value in test [2] came to 82%; in test [6] it was 126%. Also, the “serum sterol level, % of control” value in test [3] was found to be 90%. Moreover, the results for the “serum sterol level, percent of control” value in test [4] and in test [5] were 99% and 95%, respectively. Also, in test [7], the “serum triglyceride, percent of control” value was found to be 84%.

In test [1], `CCCCCCCCCCCCCCCCNc1ccc(C(=O)CC#N)cc1` had an inhibition of less than 22%. The “serum triglyceride level, percent of control” value in test [2] is given as 140%; in test [6], 132%. Further, the “serum sterol level, % of control” value in test [3] is reported as 107%. Besides, the “serum sterol level, percent of control” value in test [4] was 104%; in test [5] it was 115%. For the same compound, the “serum triglyceride, percent of control” value in test [7] came to 130%.

`CCCCCCCCCCCCCCCCNc1ccc(C(=O)NN)cc1` gave an inhibition in test [1] of less than 24%. The “serum triglyceride level, percent of control” value turned out to be 84% in test [2] and 108% in test [6]. For the same compound, the “serum sterol level, % of control” value in test [3] is 110%. In addition, the “serum sterol level, percent of control” value is reported as 105% in test [4] and 116% in test [5]. For the same compound, the “serum triglyceride, percent of control” value in test [7] worked out at 84%.

On to `CCCCCCCCCCCCCCCCNc1ccc(C(=O)NCCS(=O)(=O)O)cc1`, for which the inhibition in test [1] was less than 45%. In addition, the “serum triglyceride level, percent of control” value is on record as 71% in test [2] and less than 67% in test [6]. Further, the “serum sterol level, % of control” value in test [3] was determined as 91%. The “serum sterol level, percent of control” value in test [4] is 90%; in test [5], less than 80%. Also, the “serum triglyceride, percent of control” value in test [7] is less than 56%.

For the compound `CCCCCCCCCCCCCCCCNc1csc(C(=O)O)c1`, the inhibition in test [1] was determined as 70%. Also, the “serum triglyceride level, percent of control” value in test [2] stood at 103%; in test [6], 112%. Moreover, the “serum sterol level, % of control” value in test [3] is on record as 98%. In addition, the “serum sterol level, percent of control” value in test [4] was determined as 101%; in test [5] it was 98%. Also, the “serum triglyceride, percent of control” value in test [7] amounted to 79%.

Take `CCCCCCCCCCCCCCCCNc1ccc(C(=O)NS(=O)(=O)c2ccc([N+](=O)[O-])cc2)cc1`: the inhibition in test [1] was less than 43%. The “serum triglyceride level, percent of control” value is recorded as less than 79% in test [2] and 92% in test [6]. In addition, the “serum sterol level, % of control” value in test [3] came to 105%. Besides, the “serum sterol level, percent of control” value is recorded as 94% in test [4] and less than 82% in test [5]. In test [7], the “serum triglyceride, percent of control” value is given as 108%.

With `CCCCCCCCCCCCCCCCNc1ccc(C(=O)OCC(=O)OCC)cc1`, the inhibition in test [1] came to 15%. Also, the figures for the “serum triglyceride level, percent of control” value in test [2] and in test [6] were 76% and 92%, respectively. In test [3], the “serum sterol level, % of control” value is recorded as less than 80%. Besides, the “serum sterol level, percent of control” value in test [4] is reported as less than 81%; in test [5] it was less than 66%. Further, the “serum triglyceride, percent of control” value in test [7] was 72%.

In test [1], `Br.CCCCCCCCCCCCCCCCNc1ccc(OC(C)=O)cc1` yielded an inhibition of 12%. The “serum triglyceride level, percent of control” value came to 146% in test [2] and 108% in test [6]. Also, the “serum sterol level, % of control” value in test [3] was 92%. The “serum sterol level, percent of control” value in test [4] came to 95%; in test [5] it was 91%. The “serum triglyceride, percent of control” value in test [7] amounted to 117%.

In turn, `CCCCCCCCCCCCCCCCNc1ccc(C(=O)NC(C)(C)C(=O)O)cc1` showed an inhibition in test [1] of 13%. In addition, the “serum triglyceride level, percent of control” value in test [2] was found to be 90%; in test [6] it was 84%. For the same compound, the “serum sterol level, % of control” value in test [3] is 89%. For the same compound, the entries for the “serum sterol level, percent of control” value in test [4] and in test [5] were 95% and 88%, respectively. Further, in test [7], the “serum triglyceride, percent of control” value worked out at 83%.

In turn, `CCCCCCCCCCCCCCCCNc1ccc(C(=O)C(C(=O)OCC)C(=O)OCC)cc1` registered an inhibition in test [1] of 9%. The “serum triglyceride level, percent of control” value in test [2] is less than 66%; in test [6], less than 68%. For the same compound, the “serum sterol level, % of control” value in test [3] came to 100%. Also, the “serum sterol level, percent of control” value was 96% in test [4] and less than 87% in test [5]. Also, the “serum triglyceride, percent of control” value in test [7] is reported as less than 59%.

As for `CCCCCCCCCCCCCCCCNc1ccc(C(=O)OCCO)cc1`, the inhibition in test [1] stood at 17%. The “serum triglyceride level, percent of control” value in test [2] was less than 65%; in test [6], less than 75%. In addition, the “serum sterol level, % of control” value in test [3] was determined as 106%. Further, the figures for the “serum sterol level, percent of control” value in test [4] and in test [5] were 92% and less than 83%, respectively. Further, the “serum triglyceride, percent of control” value in test [7] is given as less than 52%.

In test [1], `CCCCCCCCCCCCCCCCNC1CCC(C(=O)OC)CC1` (stereo not given) registered an inhibition of less than 37%. The “serum triglyceride level, percent of control” value is reported as 88% in test [2] and 78% in test [6]. Further, the “serum sterol level, % of control” value in test [3] stood at 99%. Further, the “serum sterol level, percent of control” value was 92% in test [4] and less than 71% in test [5]. Besides, the “serum triglyceride, percent of control” value in test [7] is recorded as less than 63%.

As to `CCCCCCCCCCCCCCCCNc1cc(C(=O)[O-])cc(C(=O)[O-])c1.[Na+].[Na+]`, in test [1], the inhibition was 0%. Moreover, the “serum triglyceride level, percent of control” value is on record as 115% in test [2] and 96% in test [6]. In addition, in test [3], the “serum sterol level, % of control” value came to 92%. In addition, the “serum sterol level, percent of control” value came out at 99% in test [4] and 90% in test [5]. In addition, the “serum triglyceride, percent of control” value in test [7] was found to be 103%.

Take `CCCCCCCCCCCCCCCCNc1ccc(C(=O)NO)cc1`: the inhibition in test [1] came to 9%. In addition, the entries for the “serum triglyceride level, percent of control” value in test [2] and in test [6] were 76% and 70%, respectively. Further, the “serum sterol level, % of control” value in test [3] turned out to be 106%. For the same compound, the “serum sterol level, percent of control” value is given as 106% in test [4] and 104% in test [5]. Besides, the “serum triglyceride, percent of control” value in test [7] was 82%.

For orientation: inhibition means the relative decrease from the control value, in per cent.
